In ChEMBL document CHEMBL1151987, “Glionitrin A, an antibiotic-antitumor metabolite derived from competitive interaction between abandoned mine microbes” (J Nat Prod, 2009):
In brackets after ≈: the same amount, converted by molar mass.

Legend:
[1] = system: Trichophyton rubrum; experiment: Antifungal activity against Trichophyton rubrum IFO 9185; format: functional
[2] = system: Staphylococcus aureus; experiment: Antibacterial activity against methicillin-resistant Staphylococcus aureus ATCC 700788; format: functional
[3] = system: Bacillus subtilis; experiment: Antibacterial activity against Bacillus subtilis ATCC 6633; format: functional
[4] = system: Proteus vulgaris; experiment: Antibacterial activity against Proteus vulgaris ATCC 3851; format: functional
[5] = system: Micrococcus luteus; experiment: Antibacterial activity against Micrococcus luteus IFC 12708; format: functional
[6] = system: Staphylococcus aureus; experiment: Antibacterial activity against methicillin-resistant Staphylococcus aureus ATCC 700787; format: functional
[7] = system: Salmonella enterica subsp. enterica; experiment: Antibacterial activity against Salmonella Typhimurium ATCC 14028; format: functional, Salmonella enterica subsp. enterica serovar Typhimurium
[8] = system: Staphylococcus aureus; experiment: Antibacterial activity against methicillin-resistant Staphylococcus aureus ATCC 43300; format: functional
[9] = system: AGS; experiment: Cytotoxicity against human AGS cells; format: functional, cell-based
Method in brief: (§1)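 Cell proliferation inhibition measured by MTT assay; the value is reported as IC50 in µM.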

[10] = system: Aspergillus fumigatus; experiment: Antifungal activity against Aspergillus fumigatus HIC 6094; format: functional
[11] = system: HepG2; experiment: Cytotoxicity against human HepG2 cells; format: functional, cell-based; method in brief: as §1
[12] = system: MCF7; experiment: Cytotoxicity against human MCF7 cells; format: functional, cell-based; method in brief: as §1
[13] = system: HCT-116; experiment: Cytotoxicity against human HCT116 cells; format: functional, cell-based; method in brief: as §1
[14] = system: A549; experiment: Cytotoxicity against human A549 cells; format: functional, cell-based; method in brief: as §1
[15] = system: DU-145; experiment: Cytotoxicity against human DU145 cells; format: functional, cell-based; method in brief: as §1

| Structure (SMILES) | MIC [1] [mg/L] | MIC [2] [mg/L] | MIC [3] [mg/L] | MIC [4] [mg/L] | MIC [5] [mg/L] | MIC [6] [mg/L] | MIC [7] [mg/L] | MIC [8] [mg/L] | IC50 [9] [µM] | MIC [10] [mg/L] | IC50 [11] [µM] | IC50 [12] [µM] | IC50 [13] [µM] | IC50 [14] [µM] | IC50 [15] [µM] |
| --- | --- | --- | --- | --- | --- | --- | --- | --- | --- | --- | --- | --- | --- | --- | --- |
| C[C@@H]1[C@H](O)[C@@H](C)/C=C/C=C/C=C/C=C/C=C/C=C/C=C/[C@H](O[C@@H]2O[C@H](C)[C@@H](O)[C@H](N)[C@@H]2O)C[C@@H]2O[C@](O)(C[C@@H](O)C[C@@H](O)[C@H](O)CC[C@@H](O)C[C@@H](O)CC(=O)O[C@H]1C)C[C@H](O)[C@H]2C(=O)O [AMPHOTERICIN B] | 1.56 (≈ 1.69 µM) |  |  |  |  |  |  |  |  |  |  |  |  |  |  |
| CC1(C)S[C@@H]2[C@H](NC(=O)[C@H](N)c3ccccc3)C(=O)N2[C@H]1C(=O)O [AMPICILLIN] |  | 25 (≈ 71.5 µM) | 3.13 (≈ 8.96 µM) | 1.56 (≈ 4.46 µM) | 0.78 (≈ 2.23 µM) | 12.5 (≈ 35.8 µM) | 12.5 (≈ 35.8 µM) | 12.5 (≈ 35.8 µM) |  |  |  |  |  |  |  |
| CN1C(=O)[C@@]23Cc4ccc([N+](=O)[O-])cc4N2C(=O)[C@@]1(CO)SS3 [GLIONITRIN A] | 12.5 (≈ 35.4 µM) | 0.78 (≈ 2.21 µM) | 6.25 (≈ 17.7 µM) | 3.13 (≈ 8.86 µM) | 0.78 (≈ 2.21 µM) | 0.78 (≈ 2.21 µM) | 3.13 (≈ 8.86 µM) | 0.78 (≈ 2.21 µM) | 0.45 | 12.5 (≈ 35.4 µM) | 2.3 | 2 | 0.82 | 0.55 | 0.24 |
